Columns and labels:
DU-145 = assay: Cytotoxicity against human DU145 cells after 72 hrs by MTT assay; assay type: functional, cell-based; conditions: DU-145, 72 h
Method in brief: (§1)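 Antiproliferative screen on cancer lines PC3, DU145, SKOV3 and A549 and on normal human WI-38 fibroblasts. Paclitaxel was the positive control and DMSO the negative control. IC50 in μM reported as the mean of duplicate measurements.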

SK-OV-3 = assay: Cytotoxicity against human SKOV3 cells after 72 hrs by MTT assay; assay type: functional, cell-based; conditions: SK-OV-3, 72 h; method in brief: as §1
PC-3 = assay: Cytotoxicity against human PC3 cells after 72 hrs by MTT assay; assay type: functional, cell-based; conditions: PC-3, 72 h; method in brief: as §1
A549 = assay: Cytotoxicity against human A549 cells after 72 hrs by MTT assay; assay type: functional, cell-based; conditions: A549, 72 h; method in brief: as §1
WI-38 = assay: Cytotoxicity against human WI38 cells after 72 hrs by MTT assay; assay type: cell-based; conditions: WI-38, 72 h; method in brief: as §1

Compound | IC50 (DU-145) | IC50 (SK-OV-3) | IC50 (PC-3) | IC50 (A549) | IC50 (WI-38)
C=CC(=C)CC[C@]1(C)[C@H]2C[C@H](OC(C)=O)C=C3[C@@H](OCC)O[C@H](OC(C)=O)[C@@]32[C@H](OC)C[C@@H]1C | 51.7 µM | 99.8 µM | 46.4 µM | 45.2 µM | 57.6 µM
C=CC(=C)CC[C@]1(C)[C@H]2C[C@@H](OC(C)=O)C=C3[C@H](OC(C)=O)O[C@H](OC(C)=O)[C@@]32[C@H](OC)C[C@@H]1C | 4.3 µM | 6.2 µM | 4.7 µM | 7.1 µM | 13.3 µM
C=CC(=C)CC[C@]1(C)[C@H]2C[C@H]3C[C@@H]4[C@H](OC(C)=O)O[C@H](O3)[C@@]42CC[C@@H]1C | 13.3 µM | 30.6 µM | 6.2 µM | 19.7 µM | 41 µM
C=CC(=C)CC[C@]1(C)[C@H]2C[C@H]3C[C@@H]4[C@@H](OC(C)=O)O[C@H](O3)[C@@]42CC[C@@H]1C | 14.1 µM | 36.2 µM | 5.6 µM | 24 µM | 51 µM
C=CC(=C)CC[C@]1(C)[C@H]2C[C@H](O)C[C@@H]3[C@H](OC(=O)CCC)O[C@H](OC(C)=O)[C@@]32CC[C@@H]1C | 67.2 µM | 25.3 µM | 7.2 µM | 13.9 µM | 58.1 µM
C=CC(=C)CC[C@]1(C)[C@H]2C[C@H](OC(=O)C(C)CC)C=C3[C@@H](OCC)O[C@H](OC(C)=O)[C@@]32[C@H](O)C[C@@H]1C (relative stereo) | 14.8 µM | 15.3 µM | 46.9 µM | 49.8 µM | 60.2 µM
C=CC(=C)CC[C@]1(C)[C@H]2CC(=O)C=C3[C@H](OC(C)=O)O[C@H](OC(C)=O)[C@@]32[C@H](OC)C[C@@H]1C (relative stereo) | 5.6 µM | 17.6 µM | 6.5 µM | 13.3 µM | 20.3 µM
C=CC(=C)CC[C@]1(C)[C@H]2CC(=O)C=C3[C@H](OC(=O)CCC)O[C@H](OC(C)=O)[C@@]32[C@H](OC)C[C@@H]1C (relative stereo) | 7.2 µM | 7.2 µM | 4.6 µM | 11.3 µM | 14.8 µM
C=C(C)[C@@H](C)C[C@@H](O)[C@@H](C)[C@H]1CC[C@@]2(C)[C@@H]3CCC4=C(C[C@]35O[C@@H]5C[C@]12C)C(=O)C=CC4(C)C (relative stereo) | 26.1 µM | 73.8 µM | 22.5 µM | 37.7 µM | 78.4 µM
C=CC(=C)CC[C@]1(C)[C@H](C)CC[C@@]23[C@@H](OC(C)=O)O[C@H](OC(C)=O)[C@@H]2C[C@H](O)C[C@@H]13 (relative stereo) | 6.6 µM | 17.9 µM | 8.2 µM | 15.2 µM | 26.3 µM
C=CC(=C)CC[C@]1(C)[C@H]2C[C@H](OC(=O)C(C)CC)C=C3[C@H](OC(C)=O)O[C@@H](OC(C)=O)[C@@]32[C@H](OC)C[C@@H]1C (relative stereo) | 4.8 µM | 7.2 µM | 5.6 µM | 7.9 µM | 13.3 µM
C=CC(=C)CC[C@]1(C)[C@H]2C[C@@H](OC(C)=O)C[C@@H]3[C@H](OC(C)=O)O[C@H](OC(C)=O)[C@@]32CC[C@@H]1C (relative stereo) | 20 µM | 38.2 µM | 36.1 µM | 66.2 µM | 56.9 µM
C=CC(=C)CC[C@]1(C)[C@H]2C[C@@H](O)C[C@@H]3[C@H](OC(=O)CCC)O[C@H](OC(C)=O)[C@@]32CC[C@@H]1C (relative stereo) | 5.8 µM | 10.2 µM | 6.3 µM | 16.2 µM | 21.1 µM
C=CC(=C)CC[C@]1(C)[C@H]2C[C@@H](OC(C)=O)C=C3[C@@H](OCC)O[C@H](OC(C)=O)[C@@]32[C@H](OC)C[C@@H]1C (relative stereo) | 47.2 µM | 35.9 µM | 34.2 µM | 53.3 µM | 55.7 µM
C=CC(=C)CC[C@]1(C)[C@H]2C[C@H](OC(=O)C(C)CC)C=C3[C@H](OC(C)=O)O[C@H](OC(C)=O)[C@@]32[C@H](O)C[C@@H]1C (relative stereo) | 4.3 µM | 5.1 µM | 4.5 µM | 5.7 µM | 9.8 µM
C=CC(=C)CC[C@]1(C)[C@H]2C[C@H](OC(=O)C(C)CC)C=C3[C@H](OC(=O)CCC)O[C@H](OC(C)=O)[C@@]32[C@H](O)C[C@@H]1C (stereo partly drawn) [CASEAMEMBRIN A] | 5 µM | 8.7 µM | 10.5 µM | 15.7 µM | 19.6 µM
CC(=O)O[C@H]1C(=O)[C@@]2(C)[C@H]([C@H](OC(=O)c3ccccc3)[C@]3(O)C[C@H](OC(=O)[C@H](O)[C@@H](NC(=O)c4ccccc4)c4ccccc4)C(C)=C1C3(C)C)[C@]1(OC(C)=O)CO[C@@H]1C[C@@H]2O [PACLITAXEL] | 0.04 µM |  | 0.02 µM |  | 0.05 µM

From ChEMBL document CHEMBL2417524, “Cytotoxic clerodane diterpenoids from the leaves and twigs of Casearia balansae” (J Nat Prod, 2013)
